The values that follow come from PubChem BioAssay AID449761 (Broad Institute, 2010).

The structures appear in SMILES notation. Inconclusive results are not listed. Calls of active or inactive are those of the source.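 Rule for the calls: active = compounds raising caspase signal with fitted AC50 no more than tenfold above the top tested dose; inconclusive = flat curve at 30 to 70% activity, or unusable fit; inactive = the rest.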 Where only a bound is given, the exact number is not on record here.

One may read the AC50 as the concentration at which the activity in the assay is half-maximal.

The test has as its system MEF WT non-primed, caspase-Glo luminescence, 3 h. Briefly: caspase activity of non-primed cells – cell-based, caspase-Glo luminescence, 3 h, counter-screen for Bcl2-A1 inhibitor project, dose response (AID 449761). The gist of the method: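 Incubation: 3 h compound at 37 °C, 1 h reagent at RT / System: Non-primed wild-type MEF cells / Signal: CaspaseGlo luminescence, reagent diluted 1:1 in 50 mM HEPES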
Background: A counterscreen serves to expose hits that act by an unwanted route or on another target.
`CCCCCCCC/C=C\CCCCCCCC(=O)NCCc1ccc(O)c(O)c1`: the AC50 was 14 µM.
The same measure for `Cc1ccc(C=C2C(Cl)=C(Cl)C(Cl)=C2Cl)cc1`: 5.72 µM.
As for `COc1ccc(NC(=S)NC(NC(=O)/C=C/c2ccccc2)C(Cl)(Cl)Cl)cc1` (stereo not drawn), the figure is > 35 µM (inactive); as for `COCc1cc(C)nc(SCC(=O)Nc2nc(C)cs2)c1C#N`, > 35 µM (inactive).
Take `CCc1ccccc1NC(=O)C(CC)Sc1nc2cc3c(cc2c(=O)n1Cc1ccco1)OCO3` (stereo not drawn): the AC50 is > 35 µM (inactive).
The same measure for `Cc1ccc2c(c1)C(=O)C(=O)N2Cc1ccc(Br)cc1`: > 35 µM (inactive).
The same measure for `Cc1ccc(C)c(NC(=S)NC(NC(=O)Cc2cccc3ccccc23)C(Cl)(Cl)Cl)c1` (stereo not drawn): 12 µM; for `Cc1ccc2c(c1)c(C1=c3ccccc3=NC1=O)c(O)n2C`: > 35 µM (inactive); for `CC(=O)OC(C)(C)/C=C/C(=O)[C@](C)(O)C1[C@H](O)C[C@@]2(C)C3CC=C4C(C[C@H](O)C(=O)C4(C)C)[C@]3(C)C(=O)C[C@]12C` (stereo partly drawn): > 35 µM (inactive).
`COc1ccc(N(C(=O)CCl)C(C(=O)NCCc2ccccc2)c2cccs2)cc1Cl` (stereo not drawn): the AC50 was 27.4 µM.
The same measure for `Cc1ccc(N(Cc2cc(=O)[nH]c3ccccc23)C(=O)CCl)cc1`: > 35 µM (inactive); for `CCOCCCNC(=O)c1ccc2c(c1)N=C(CC)c1cc(Br)ccc1S2`: > 35 µM (inactive); for `CCC1CCCCN1S(=O)(=O)c1ccc(NC(=O)c2nc(S(C)(=O)=O)ncc2Cl)cc1` (stereo not drawn): 4.2 µM.
The same measure for `CN(C)CCCN(C(=O)c1cc2cc([N+](=O)[O-])ccc2s1)c1nc2cc3c(cc2s1)OCCO3`: > 35 µM (inactive).
As for `CCOC(=O)c1c(C)oc2c1c(CN1CCN(C(=O)OCC)CC1)c(O)c1ccccc12`, the figure is 20.8 µM; as for `CCc1ccc(Nc2n[n+](-c3ccccc3)c(/C=C/c3ccccc3)s2)cc1`, 9.79 µM.
As to `CCOC(=O)Cc1csc(/N=C/c2c(O)n(-c3ccc(C)c(C)c3)c(=O)c3ccccc23)n1`, the AC50 is 9.55 µM.
In the case of `CCOC(=O)COc1ccccc1/C=C\[N+](=O)[O-]`, the half-maximal activity concentration (AC50) was 12.2 µM.
Take `Cc1ccc(S(=O)(=O)c2nnn3c2nc(Nc2cccc(C)c2)c2ccccc23)cc1`: the AC50 is > 35 µM (inactive).
As for `Cc1ccc(S(=O)(=O)N(C)Cc2ccc(C(=O)N/N=C/c3ccc(OC(F)F)cc3)cc2)cc1`, the figure is > 35 µM (inactive).
As for `CCS(=O)(=O)c1ncc(Cl)c(C(=O)Nc2ccc(S(=O)(=O)N3CCC(C)CC3)cc2)n1`, the figure is > 35 µM (inactive); as for `O=C(NCc1ccccc1Br)c1cccc2c1C(=O)c1ccc(-c3ccc(OC(F)(F)F)cc3)cc1S2(=O)=O`, > 35 µM (inactive).
As for `O=C(Nc1ccc2oc(-c3ccccc3Cl)nc2c1)c1cncc(Br)c1`, the figure is 30.7 µM; as for `COc1ccc(OC)c2sc(N(CCCN(C)C)C(=O)c3ccc(S(=O)(=O)N4CCc5ccccc5C4)cc3)nc12`, > 35 µM (inactive).
`C#CC(=O)N(c1cc(OC)ccc1OC)C(C(=O)NC1CCCC1)c1cccs1` (stereo not drawn): the AC50 was > 35 µM (inactive).
As for `O=C(Nc1ccc2oc(-c3ccccc3)nc2c1)c1ccccc1F`, the AC50 is > 35 µM (inactive).
`Cc1ccc(Sc2c([N+](=O)[O-])c(=O)n(C)c3ccccc23)cc1`: the AC50 was > 35 µM (inactive).
The same measure for `CCCc1ccc(OCc2ccc(C(=O)N/N=C/c3cccc([N+](=O)[O-])c3)o2)c(OC)c1`: 6.35 µM.
The same measure for `O=C(Nc1ccc2oc(-c3cccc(F)c3)nc2c1)c1ccccc1F`: > 35 µM (inactive); for `O=[N+]([O-])/C=C/c1cn(Cc2ccc(Cl)cc2)c2ccccc12`: 18.4 µM; for `Cc1ccc(-c2nc(NC(=O)c3nn(C)cc3[N+](=O)[O-])sc2C)cc1`: 5.96 µM.
Take `CC(C)CC(NC(=O)c1ccc(Cl)cc1)C(=O)OCC(=O)c1ccc2c(c1)NC(=O)CO2` (stereo not drawn): the AC50 was 4.28 µM.
As for `COc1cc(NC(=O)c2ccccc2)c(OC)cc1NC(=O)Cc1ccc(Br)cc1`, the figure is > 35 µM (inactive); as for `COc1ccccc1-c1cc(C(F)(F)F)nc(S(=O)(=O)CCCC(=O)NC(C)C)n1`, 25.8 µM.
As for `O=C(NC1CCCCC1)C(c1ccc(F)cc1)N(CCc1ccccc1)C(=O)CN1C(=O)c2ccccc2S1(=O)=O` (stereo not drawn), the AC50 was 19.6 µM.
For the molecule `Cc1ccc(C#N)c(SCC(=O)Nc2nccs2)n1`, the AC50 is > 35 µM (inactive).
The same measure for `Nc1c(C(=O)Nc2ccc(S(=O)(=O)N3CCCC3)cc2)sc2nc3ccc(OC(F)(F)F)cc3cc12`: 30.7 µM; for `COc1ccc(-c2cc(=O)oc3c(C)c(OC(=O)c4cccs4)ccc23)cc1`: 29.1 µM; for `N#C/C(=C\c1ccc(OCc2ccccc2)cc1)C(=O)Nc1nc2c(s1)CCN(Cc1ccccc1)C2`: > 35 µM (inactive).
Turning to `CSC[C@@H]1NC(=S)N(c2ccc(C)cc2)C1=O`, the AC50 is > 35 µM (inactive).
Turning to `Cc1nn(-c2ccccc2)c(Cl)c1CN(C(=O)CCl)c1ccc(Cl)cc1`, the concentration at half-maximal activity (AC50) is 24.6 µM.
Consider `O=C1/C(=C\c2c(NCCOCCO)nc3ccccn3c2=O)SC(=S)N1Cc1ccco1`, for which the AC50 is > 35 µM (inactive).
As for `Cc1cc(C)cc(Cn2ncc(Cl)c(Cl)c2=O)c1`, the figure is > 35 µM (inactive); as for `COc1ccc(-c2cc3ccccc3oc2=O)cc1NC(=S)NC(=O)c1ccc2c(c1)OCCO2`, 5.96 µM; as for `COC(=O)c1ccc2c(c1)C(C)(C)C(/C=C/c1ccc(O)cc1)=[N+]2C`, 14.2 µM.
The same measure for `COc1cc(/C=C(/C#N)c2nc3ccccc3[nH]2)ccc1OCC(=O)Nc1ccccc1C`: 5.91 µM; for `CC1=CC(=O)C(C(C)C)=C/C1=N/OS(=O)(=O)c1ccccc1`: 22 µM.
The same measure for `CCC(Sc1nc2cc3c(cc2c(=O)n1Cc1ccco1)OCO3)C(=O)Nc1cccc(OC)c1` (stereo not drawn): > 35 µM (inactive).
`COc1cc(NC(=O)c2ccccc2F)ccc1NC(=O)c1cc2ccccc2o1`: the AC50 is 36.6 µM.
The same measure for `COc1cc(CN2CCN(c3cc(C)ccc3C)CC2)ccc1O`: > 35 µM (inactive); for `COc1ccc(-c2c(C#N)c(N)nc(Sc3ccc(Cl)cc3)c2C#N)cc1`: > 35 µM (inactive); for `CC(C)N=c1scc(-c2ccco2)n1/N=C/c1ccc(O)c(O)c1`: > 35 µM (inactive).
As for `COc1ccc(NC(=O)c2cccc3c2C(=O)c2ccc(-c4ccc(F)cc4OCc4ccccc4)cc2S3(=O)=O)cc1`, the figure is > 35 µM (inactive); as for `CCOc1cc(/C=C\[N+](=O)[O-])ccc1OCC(=O)Nc1ccccc1C`, 5.27 µM; as for `O=C(Nc1ccc2oc(-c3ccccc3F)nc2c1)c1ccccc1F`, > 35 µM (inactive).
The same measure for `COc1ccc(OC)c(NC(=O)c2cc(-c3cc(C)ccc3O)n[nH]2)c1`: > 35 µM (inactive); for `Cn1c(=NC(=O)CCl)sc2ccccc21`: > 35 µM (inactive).
For `C=C1CCc2c([nH]c3ccc(OCC(C)C)cc23)C1=O`, the AC50 was 14.2 µM.
With `COc1ccccc1C(=O)Nc1ccnn1C1CCN(Cc2cn(C)c3ccccc23)CC1`, the AC50 is > 35 µM (inactive).
As for `COc1cc(/C=C(/C#N)c2nc3ccccc3[nH]2)ccc1OCC(=O)Nc1ccccc1C(C)C`, the figure is 7.53 µM; as for `COc1ccc(-c2ccc3c(c2)S(=O)(=O)c2cccc(C(=O)NC[C@@H]4CCCO4)c2C3=O)cc1OC`, > 35 µM (inactive).
As for `CC[C@H]1CN2CCc3cc(OC)c(OC)cc3[C@@H]2C[C@@H]1C[C@H]1NCCc2cc(OC)c(OC)cc21`, the figure is > 35 µM (inactive).
Regarding `COc1ccc2cc(C)c3nnc(SCC(=O)Nc4nc(-c5ccc(F)cc5)cs4)n3c2c1`, the AC50 is 26.2 µM.
Turning to `COc1ccc(C(=O)/C=C/C(=O)N(CC(=O)NC2CCCCC2)Cc2cccs2)c(O)c1`, the concentration at half-maximal activity (AC50) was 23.7 µM.
As for `Cc1ccc(NC(=O)c2ccc(N/N=C/c3cccc(O)c3)c([N+](=O)[O-])c2)cc1`, the AC50 is 29.8 µM.
The same measure for `Clc1ccccc1CN(Cc1ccccc1)c1ncnc2nc[nH]c12`: > 35 µM (inactive); for `CCOC(=O)C1=C(c2ccccc2)O/C(=C(/C#N)C(F)(F)F)S1`: > 35 µM (inactive); for `Cc1c(CCOC(=O)c2ccc(N3CCOCC3)c([N+](=O)[O-])c2)sc[n+]1CC#N`: > 35 µM (inactive).
As for `CCOc1cccc(C(=O)Nc2cccc(-c3nnc(-c4ccc(C)cc4)o3)c2)c1`, the half-maximal activity concentration (AC50) is 23.6 µM.
Regarding `Cc1cccc(C)c1NC(=O)C(Cl)C(=O)c1ccccc1` (stereo not drawn), the AC50 was > 35 µM (inactive).
As for `N#Cc1c(C(F)(F)F)cc(-c2ccccc2)nc1SCC(=O)Nc1sc2c(c1C#N)CCC2`, the AC50 was > 35 µM (inactive).
For `CCOC(=O)c1sc(NC(=O)CSc2nc(C)cc(C)c2C#N)c(C#N)c1C`, the AC50 was > 35 µM (inactive).
As for `CN(c1ccccc1)c1ccc(/C=C/[N+](=O)[O-])cc1`, the figure is 8.45 µM.
As for `CC1=NNC(=O)/C1=C\c1cn(-c2ccccc2)nc1-c1ccccc1`, the figure is 11.3 µM; as for `COc1ccc(C[C@H]2NC[C@H](O)[C@H]2OC(C)=O)cc1`, > 35 µM (inactive).
The same measure for `O=c1c(Cl)c(Cl)cnn1Cc1ccccc1Cl`: > 35 µM (inactive).
As for `CCc1nnc(NC(=O)c2nc(S(=O)(=O)Cc3ccccc3)ncc2Cl)s1`, the AC50 was > 35 µM (inactive).
Regarding `CCCCC1CCC(C(=O)N(CC(C)C)c2c(N)n(Cc3ccccc3)c(=O)[nH]c2=O)CC1` (stereo not drawn), the AC50 is 8 µM.
The same measure for `CC(C)(C)C1CCc2onc(C(=O)Nc3cccc(O)c3)c2C1` (stereo not drawn): > 35 µM (inactive); for `CN1C2CCC1/C(=C/c1ccccn1)C(=O)/C2=C\c1ccccn1`: > 35 µM (inactive).
As for `CCOC(=O)/C(=C\c1ccc([N+](=O)[O-])cc1)C(=O)c1cc(C(C)=O)c(Nc2ccccc2)s1`, the figure is 1.46 µM; as for `COc1ccc2c(c1)CCc1c(C(=O)Nc3cc(C)n(Cc4ccc(Cl)cc4)n3)noc1-2`, 14.2 µM.
As for `CCc1ccc2nc(N(CCCN(C)C)C(=O)c3ccc(S(=O)(=O)N4CCc5ccccc5C4)cc3)sc2c1`, the figure is > 35 µM (inactive).
